Shown are actives, neighbours in structure and some others; about 1.5% of the full set was active somewhere.
PP1 inh: PP1-alpha (human) inhibition in PP5 counter-screen | inhibition, % at 6.7 µM | AID 2235 | purified PP1alpha, OMFP fluorescence | P62136 | 320,000 tested, 0.9% active;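 active = inhibition above the mean inhibition of all tested compounds plus 3 SD, computed separately for each screening campaign, cut at about 15% in these data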
Target sequence (P62136 whole entry, looked up): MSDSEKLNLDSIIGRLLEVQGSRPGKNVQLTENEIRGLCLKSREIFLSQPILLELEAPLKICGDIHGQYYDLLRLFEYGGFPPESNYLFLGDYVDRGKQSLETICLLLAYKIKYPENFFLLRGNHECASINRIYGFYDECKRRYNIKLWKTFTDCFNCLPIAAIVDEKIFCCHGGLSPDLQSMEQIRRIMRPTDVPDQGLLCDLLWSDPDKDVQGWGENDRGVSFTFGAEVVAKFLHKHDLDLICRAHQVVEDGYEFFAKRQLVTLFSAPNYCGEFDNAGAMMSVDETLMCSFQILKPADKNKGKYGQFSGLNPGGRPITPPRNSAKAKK
PKD1 kinase inh: inhibitors of human PKD1 kinase; Q15139; PKD1 kinase fluorescence polarization assay; inhibition, % (no concentration beside the values); 200,000 tested, 0.056% active; in the data active = inhibition above about 50%
Hsp70 activator: transcriptional activators of Hsp70 | HeLa Hsp70 promoter luciferase reporter, luminescence; scaled: vehicle 0, proteasome-inhibitor control 100% | activation, % at 10 µM | AID 1203 | 200,000 tested, 0.04% active;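 active = activation above the mean across all tested compounds plus 3 SD, cutoff set per campaign, cut at about 5.5% in these data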;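 note: 100% = MG132 at 30 µM as the positive control and 0% = DMSO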
RBBP9 inhibitor: blocks human serine hydrolase RBBP9. recombinant RBBP9, FP-Rh probe fluorescence polarization. inhibition, % at 7.94 µM. 220,000 tested, 0.2% active;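 active = inhibition above the campaign mean of all tested compounds plus 3 SD, cut at about 14% in these data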;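 note: plate controls were DMSO wells with RBBP9 for no effect and wells lacking RBBP9 protein for full effect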
Target sequence (O75884 whole entry, looked up): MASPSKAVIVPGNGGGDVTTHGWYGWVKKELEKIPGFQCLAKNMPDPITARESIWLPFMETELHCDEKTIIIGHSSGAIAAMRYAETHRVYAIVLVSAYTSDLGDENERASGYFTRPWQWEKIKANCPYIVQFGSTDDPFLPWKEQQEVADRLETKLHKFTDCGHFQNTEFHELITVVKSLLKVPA
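Measured by: FP readout at 525/598 nm; material: recombinant human RBBP9; also added: Serine-hydrolase probe FP-Rh, 375 nM pre-mixing; medium: Tris buffer pH 8.0, NaCl, Pluronic; replication: one well per compound; doses: one concentration, 7.94 µM nominal, 0.794% DMSO; timing: preincubation 30 min plus labeling 45 min at 25 °C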
PP5 inh: PP5 (human) phosphatase inhibition; AID 1987; inhibition, % at 6.7 µM; 320,000 tested, 0.18% active; purified PP5c, OMFP substrate fluorescence; P53041;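 active = inhibition above the campaign's mean inhibition across all tested compounds plus 3 SD, cut at about 9.5% in these data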;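 note: 0% = DMSO only and 100% = 100 µM cantharidin control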
p97 ATPase inh: blocks human p97 ATPase activity | AID 1481 | inhibition, % at 8 µM | P55072 | 220,000 tested, 0.42% active | recombinant p97 ATPase, Kinase-Glo ATP luminescence, 3 h; in the data active = inhibition above about 15%;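 note: 0% = DMSO vehicle and 100% = wells lacking enzyme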
* = called active by the depositor.

Screening CCN(CC)S(=O)(=O)c1ccc2c(c1)nc(CCC(=O)Nc1ccc3c(c1)OCO3)n2CC returned PP1 inh 15.2*, PKD1 kinase inh -0.8, Hsp70 activator 0.0, RBBP9 inhibitor -5.7, PP5 inh 0.0 and p97 ATPase inh -3.9.
Screening COc1ccc(C(C)C)cc1S(=O)(=O)N1CCC(C(=O)NCC2CCCO2)CC1 (stereo unspecified) returned PP1 inh 5.2 and PP5 inh -1.4.
For Cc1cc(C(=O)N/N=C/C=C/c2ccccc2)n[nH]1 the results were PP1 inh -4.6, RBBP9 inhibitor -10.0, PP5 inh -0.5 and p97 ATPase inh 4.5.
`O=C(c1ccc(-c2ccc(Cl)cc2)o1)N1CCN(c2ccc([N+](=O)[O-])cc2Cl)CC1` gave PP1 inh 16.2*, PKD1 kinase inh 0.8, Hsp70 activator 0.0, RBBP9 inhibitor -5.8, PP5 inh -0.1 and p97 ATPase inh 4.0.
Screening Cn1nccc1C(=O)NC1CCCc2c1cnn2-c1cc(F)cc(F)c1 (stereo unspecified) returned PP1 inh 2.4 and PP5 inh -1.2.
For Cc1cc(N2C(=O)C(O)=C(C(=O)c3cc4ccccc4o3)C2c2ccc(Br)cc2)no1 (stereo unspecified) the results were PP1 inh 25.6* and PP5 inh 1.8.
`COc1cccc2sc(NNC(=O)COc3ccccc3)nc12` gave PP1 inh 1.4, PKD1 kinase inh -5.7, Hsp70 activator 0.1, RBBP9 inhibitor -4.0, PP5 inh 0.0 and p97 ATPase inh -2.7.
CCN(CC)S(=O)(=O)c1ccc2c(c1)nc(CCC(=O)Nc1ccc3c(c1)OCO3)n2C was read as PP1 inh 5.5, PKD1 kinase inh -5.4, Hsp70 activator 0.0, RBBP9 inhibitor 1.1, PP5 inh 0.0 and p97 ATPase inh 3.9.
`COc1ccc(CNC(=O)C2Cc3ccccc3CN2C(=O)c2ccco2)cc1` (stereo unspecified) gave PP1 inh 1.3, PKD1 kinase inh 105.1*, Hsp70 activator -0.3, RBBP9 inhibitor -8.8, PP5 inh 0.9 and p97 ATPase inh 5.0.
Cc1cc([N+](=O)[O-])cc(C)c1OCC(=O)N/N=C/c1ccc(OC(=O)c2ccccc2Br)cc1 was read as PP1 inh 15.7*, PKD1 kinase inh 10.9, Hsp70 activator -0.6, RBBP9 inhibitor -6.1, PP5 inh 0.5 and p97 ATPase inh 13.1.
Cc1cc(O)c(-c2cc(C(=O)NCc3ccc4c(c3)OCO4)[nH]n2)cc1C was read as PP1 inh 16.4*, PKD1 kinase inh -6.6, Hsp70 activator -0.1, RBBP9 inhibitor -9.7, PP5 inh 1.6 and p97 ATPase inh -4.8.
CN1CCN(S(=O)(=O)c2ccc(Nc3cccc(Cl)c3)c([N+](=O)[O-])c2)CC1 was read as PP1 inh -0.5 and PP5 inh 1.3.
Cc1cc(C)cc(-n2c3nc4ccccc4nc3c3c(=O)n(Cc4ccco4)cnc32)c1 was read as PP1 inh 20.2*, PKD1 kinase inh 1.3, Hsp70 activator -0.3, RBBP9 inhibitor -9.1, PP5 inh 0.7 and p97 ATPase inh 5.1.
Screening COc1cccc(-n2c(=O)c3sccc3n(CC(=O)NCC3CCCO3)c2=O)c1 (stereo unspecified) returned PP1 inh 2.0 and PP5 inh 1.5.
CCOc1ccc(N2CC(C(=O)Nc3nnc(Cc4ccc(OC)cc4)s3)CC2=O)cc1 (stereo unspecified) was read as PP1 inh 16.1* and PP5 inh 3.1.
`COc1ccc([N+](=O)[O-])cc1NC(=O)CC1SC(=Nc2cccc(C)c2C)N(/N=C/c2cccc(OC)c2OC)C1=O` (stereo unspecified) gave PP1 inh 4.5, PKD1 kinase inh 4.3, Hsp70 activator -0.2, RBBP9 inhibitor -5.8, PP5 inh -0.6 and p97 ATPase inh 13.9.
COc1cc(NC(=O)c2sc3ncn(CC(=O)N4CCCC(C)C4)c(=O)c3c2C)cc(OC)c1OC (stereo unspecified) was read as PP1 inh 16.6* and PP5 inh 1.0.
`O=C(COC(=O)c1ccc(CO)cc1)Nc1ccc(OC(F)F)cc1` gave PP1 inh -1.2, PKD1 kinase inh -1.4, Hsp70 activator 0.1, RBBP9 inhibitor 2.5, PP5 inh -0.8 and p97 ATPase inh 9.9.
For Cc1cc(N2C(=O)C(O)=C(C(=O)c3ccco3)C2c2cccc(Cl)c2)no1 (stereo unspecified) the results were PP1 inh 7.8 and PP5 inh -2.5.
Cc1ccc(-c2cc(C(=O)N/N=C/C=C/c3ccccc3)n[nH]2)s1 was read as PP1 inh 15.4*, PKD1 kinase inh 0.9, Hsp70 activator -0.3, RBBP9 inhibitor -9.1, PP5 inh 7.6 and p97 ATPase inh 0.6.
Cc1cccc(Cc2cnc(N3C(=N)SC(C)C3=O)s2)c1 (stereo unspecified) was read as PP1 inh 4.4, PKD1 kinase inh 6.4, Hsp70 activator -0.5, RBBP9 inhibitor -1.6, PP5 inh 0.0 and p97 ATPase inh -1.3.
For Oc1cc2c(cc1O)C1c3ccc(O)c(O)c3OCC1(O)C2 (stereo unspecified) the results were PP1 inh -2.2, PKD1 kinase inh -1.4, Hsp70 activator -0.1, RBBP9 inhibitor 11.1, PP5 inh 4.6 and p97 ATPase inh 15.2*.
For NCCCC[C@H]1CNC(=O)C(=O)N1CCCCC1CCCCC1 the results were PP1 inh -3.6 and PP5 inh 0.6.
Screening COc1ccc(NC(=O)NC(=O)c2cc(OCC(F)(F)F)ccc2OCC(F)(F)F)cc1 returned PP1 inh -0.6, RBBP9 inhibitor -10.5, PP5 inh 5.7 and p97 ATPase inh 0.3.
For Cc1cc(N2C(=O)C(O)=C(C(=O)c3cc4ccccc4o3)C2c2ccc(Cl)cc2)no1 (stereo unspecified) the results were PP1 inh 29.1* and PP5 inh 4.2.
For Cc1ccc(OCc2nnc(SCC(=O)Nc3cccc4ccccc34)n2-c2ccccc2)cc1 the results were PP1 inh 15.2*, PKD1 kinase inh -9.1, Hsp70 activator -0.5, RBBP9 inhibitor -1.5, PP5 inh 7.7 and p97 ATPase inh 1.1.
For Cc1ccc(C(=O)C2=C(O)C(=O)N(Cc3cccnc3)C2c2cccc(Oc3ccccc3)c2)o1 (stereo unspecified) the results were PP1 inh 44.8* and PP5 inh -0.6.
Screening O=C(Nc1nc(-c2ccccc2)nc2ccccc12)c1ccc(F)cc1 returned PP1 inh 16.2*, PKD1 kinase inh -0.2, Hsp70 activator -0.2, RBBP9 inhibitor 6.2, PP5 inh 1.9 and p97 ATPase inh 4.0.
Screening O=C(NN1C(=O)/C(=C\c2ccc(O)c([N+](=O)[O-])c2)SC1=S)c1ccccc1Cl returned PP1 inh 15.7*, RBBP9 inhibitor -11.4, PP5 inh 0.6 and p97 ATPase inh 1.2.
Screening CCOc1ccc(C2C(C(=O)c3ccc(C)o3)=C(O)C(=O)N2Cc2cccnc2)cc1 (stereo unspecified) returned PP1 inh 15.3* and PP5 inh 0.6.
`COc1ccccc1C(=O)NCCC(=O)NCc1cccnc1` gave PP1 inh -3.8 and PP5 inh -0.6.
Screening COc1ccc(-c2ccc(C(c3c(C)[nH][nH]c3=O)c3c(C)[nH][nH]c3=O)o2)c([N+](=O)[O-])c1 returned PKD1 kinase inh -0.1, Hsp70 activator 0.3, RBBP9 inhibitor -5.9 and p97 ATPase inh 15.0*.
